In ChEMBL document CHEMBL5390313, “Highly Potent Peptide Therapeutics To Prevent Protein Aggregation in Huntington's Disease” (ACS Med Chem Lett, 2023):
Calls of active or inactive are those of the source. The calls are words filed in the database; no cut-off is given here.

What was measured:
[1] = test system: Huntingtin (Homo sapiens), P42858 [UNDEFINED MUTATION]; experiment: Inhibition of TEV protease-induced 6His-GST tagged huntingtin polyQ 103 mutant (unknown origin) aggregation assessed as decrease in fibril length at 10 uM incubated for 24 hrs by AFM imaging analysis relative to control; design: scale not given: the % may be the effect or the level left
Method in brief: (§1)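 AFM imaging of Htt fibrils grown for 2 h after TEV cleavage in TEV cleavage buffer (pH 8.0). Peptide was then added, defining t = 0 h. Fibril length was measured at 0, 4, 8 and 24 h and reported as the mean length of 100 fibrils with standard deviation at each time point.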

[2] = test system: Huntingtin (Homo sapiens), P42858 [UNDEFINED MUTATION]; experiment: (§2) Inhibition of TEV protease-induced 6His-GST tagged huntingtin polyQ 103 mutant (unknown origin) aggregation expressed in Escherichia coli BL21(DE3) assessed as relative fluorescence unit at 1:1 molar ratio incubated for 16 hrs by ThT fluorescence based spectrophotometer analysis (reference value: 1235 a.u.)
Method in brief: (§3)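 Aggregation started by TEV protease addition, with ThT readings beginning right after cleavage. Peptide added equimolar (1:1) to each Htt protein. Fluorescence was followed at 37 °C for at least 16 h, with excitation at 438 nm and emission at 495 nm. The end-point value at 16 h is averaged over triplicates.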

[3] = test system: Huntingtin (Homo sapiens), P42858 [UNDEFINED MUTATION]; experiment: Inhibition of TEV protease-induced 6His-GST tagged huntingtin polyQ 46 mutant (unknown origin) aggregation assessed as decrease in individual fibers at 10 uM measured after 2 to 24 hrs by AFM imaging analysis; settings: time 2-24 hrs
Method in brief: (§4)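 AFM imaging of Htt aggregates after TEV cleavage. Fibrils were allowed to grow for 2 h, then peptide or nothing (control) was added, defining t = 0 h. Images were taken over 0–24 h and scored for spherical oligomers, individual fibrils, branching and aggregate clusters.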

[4] = test system: Huntingtin (Homo sapiens), P42858 [UNDEFINED MUTATION]; experiment: Inhibition of TEV protease-induced 6His-GST tagged huntingtin polyQ 103 mutant (unknown origin) aggregation assessed as isolated fibrils at 10 uM measured after 4 to 8 hrs by AFM imaging analysis; settings: time 4-8 hrs
[5] = test system: Huntingtin (Homo sapiens), P42858 [UNDEFINED MUTATION]; experiment: Inhibition of TEV protease-induced 6His-GST tagged huntingtin polyQ 103 mutant (unknown origin) aggregation assessed as reduction of spherical oligomers at 10 uM measured immediately by AFM imaging analysis; method in brief: as §4
[6] = test system: Huntingtin (Homo sapiens), P42858 [UNDEFINED MUTATION]; experiment: Inhibition of TEV protease-induced 6His-GST tagged huntingtin polyQ 46 mutant (unknown origin) aggregation assessed as reduction of spherical oligomers at 10 uM measured immediately by AFM imaging analysis; method in brief: as §4
[7] = test system: Huntingtin (Homo sapiens), P42858 [UNDEFINED MUTATION]; experiment: Inhibition of TEV protease-induced 6His-GST tagged huntingtin polyQ 103 mutant (unknown origin) aggregation assessed as decrease in fibril branching at 10 uM measured after 4 to 24 hrs by AFM imaging analysis; settings: time 4-24 hrs; method in brief: as §4
[8] = test system: Huntingtin (Homo sapiens), P42858 [UNDEFINED MUTATION]; experiment: Inhibition of TEV protease-induced 6His-GST tagged huntingtin polyQ 46 mutant (unknown origin) aggregation assessed as decrease in fibril length at 10 uM incubated for 24 hrs by AFM imaging analysis relative to control; design: scale not given: the % may be the effect or the level left; method in brief: as §1
[9] = test system: Huntingtin (Homo sapiens), P42858 [UNDEFINED MUTATION]; experiment: Inhibition of TEV protease-induced 6His-GST tagged wildtype huntingtin polyQ 25 (unknown origin) aggregation assessed as decrease in fibril length at 10 uM incubated for 24 hrs by AFM imaging analysis relative to control; design: scale not given: the % may be the effect or the level left; method in brief: as §1
[10] = test system: Huntingtin (Homo sapiens), P42858 [UNDEFINED MUTATION]; experiment: Inhibition of TEV protease-induced 6His-GST tagged wildtype huntingtin polyQ 25 (unknown origin) aggregation assessed as decrease in individual fibers at 10 uM measured after 2 to 24 hrs by AFM imaging analysis; settings: time 2-24 hrs; method in brief: as §4
[11] = test system: Huntingtin (Homo sapiens), P42858 [UNDEFINED MUTATION]; experiment: Inhibition of TEV protease-induced 6His-GST tagged huntingtin polyQ 103 mutant (unknown origin) aggregation assessed as decrease in individual fibers at 10 uM measured after 2 to 24 hrs by AFM imaging analysis; settings: time 2-24 hrs; method in brief: as §4
[12] = test system: Huntingtin (Homo sapiens), P42858 [UNDEFINED MUTATION]; experiment: as §2, with “tagged wildtype” for “tagged”, “25” for “103 mutant”, “666” for “1235”; method in brief: as §3
[13] = test system: Huntingtin (Homo sapiens), P42858 [UNDEFINED MUTATION]; experiment: as §2, with “46” for “103”, “692” for “1235”; method in brief: as §3
[14] = test system: Huntingtin (Homo sapiens), P42858 [UNDEFINED MUTATION]; experiment: Inhibition of TEV protease-induced 6His-GST tagged huntingtin polyQ 103 mutant (unknown origin) aggregation assessed as reduction in individual fibrils at 10 uM measured immediately by AFM imaging analysis; method in brief: as §4
[15] = test system: Huntingtin (Homo sapiens), P42858 [UNDEFINED MUTATION]; experiment: Inhibition of TEV protease-induced 6His-GST tagged wildtype huntingtin polyQ 25 (unknown origin) aggregation assessed as reduction of spherical oligomers at 10 uM measured immediately by AFM imaging analysis
[16] = test system: Huntingtin (Homo sapiens), P42858 [UNDEFINED MUTATION]; experiment: Inhibition of TEV protease-induced 6His-GST tagged huntingtin polyQ 46 mutant (unknown origin) aggregation assessed as decrease in fibril length at 10 uM measured after 2 to 12 hrs by AFM imaging analysis; settings: time 2-12 hrs
[17] = test system: Huntingtin (Homo sapiens), P42858 [UNDEFINED MUTATION]; experiment: Inhibition of TEV protease-induced 6His-GST tagged huntingtin polyQ 103 mutant (unknown origin) aggregation assessed as decrease in fibril clustering at 10 uM measured after 24 hrs by AFM imaging analysis; method in brief: as §4
[18] = test system: Huntingtin (Homo sapiens), P42858 [UNDEFINED MUTATION]; experiment: Inhibition of TEV protease-induced 6His-GST tagged huntingtin polyQ 103 mutant (unknown origin) aggregation assessed as decrease in fibril length at 10 uM measured after 2 to 12 hrs by AFM imaging analysis; settings: time 2-12 hrs

Huntingtin (Homo sapiens), P42858 [UNDEFINED MUTATION], sequence (P42858 whole entry, looked up, change not shown): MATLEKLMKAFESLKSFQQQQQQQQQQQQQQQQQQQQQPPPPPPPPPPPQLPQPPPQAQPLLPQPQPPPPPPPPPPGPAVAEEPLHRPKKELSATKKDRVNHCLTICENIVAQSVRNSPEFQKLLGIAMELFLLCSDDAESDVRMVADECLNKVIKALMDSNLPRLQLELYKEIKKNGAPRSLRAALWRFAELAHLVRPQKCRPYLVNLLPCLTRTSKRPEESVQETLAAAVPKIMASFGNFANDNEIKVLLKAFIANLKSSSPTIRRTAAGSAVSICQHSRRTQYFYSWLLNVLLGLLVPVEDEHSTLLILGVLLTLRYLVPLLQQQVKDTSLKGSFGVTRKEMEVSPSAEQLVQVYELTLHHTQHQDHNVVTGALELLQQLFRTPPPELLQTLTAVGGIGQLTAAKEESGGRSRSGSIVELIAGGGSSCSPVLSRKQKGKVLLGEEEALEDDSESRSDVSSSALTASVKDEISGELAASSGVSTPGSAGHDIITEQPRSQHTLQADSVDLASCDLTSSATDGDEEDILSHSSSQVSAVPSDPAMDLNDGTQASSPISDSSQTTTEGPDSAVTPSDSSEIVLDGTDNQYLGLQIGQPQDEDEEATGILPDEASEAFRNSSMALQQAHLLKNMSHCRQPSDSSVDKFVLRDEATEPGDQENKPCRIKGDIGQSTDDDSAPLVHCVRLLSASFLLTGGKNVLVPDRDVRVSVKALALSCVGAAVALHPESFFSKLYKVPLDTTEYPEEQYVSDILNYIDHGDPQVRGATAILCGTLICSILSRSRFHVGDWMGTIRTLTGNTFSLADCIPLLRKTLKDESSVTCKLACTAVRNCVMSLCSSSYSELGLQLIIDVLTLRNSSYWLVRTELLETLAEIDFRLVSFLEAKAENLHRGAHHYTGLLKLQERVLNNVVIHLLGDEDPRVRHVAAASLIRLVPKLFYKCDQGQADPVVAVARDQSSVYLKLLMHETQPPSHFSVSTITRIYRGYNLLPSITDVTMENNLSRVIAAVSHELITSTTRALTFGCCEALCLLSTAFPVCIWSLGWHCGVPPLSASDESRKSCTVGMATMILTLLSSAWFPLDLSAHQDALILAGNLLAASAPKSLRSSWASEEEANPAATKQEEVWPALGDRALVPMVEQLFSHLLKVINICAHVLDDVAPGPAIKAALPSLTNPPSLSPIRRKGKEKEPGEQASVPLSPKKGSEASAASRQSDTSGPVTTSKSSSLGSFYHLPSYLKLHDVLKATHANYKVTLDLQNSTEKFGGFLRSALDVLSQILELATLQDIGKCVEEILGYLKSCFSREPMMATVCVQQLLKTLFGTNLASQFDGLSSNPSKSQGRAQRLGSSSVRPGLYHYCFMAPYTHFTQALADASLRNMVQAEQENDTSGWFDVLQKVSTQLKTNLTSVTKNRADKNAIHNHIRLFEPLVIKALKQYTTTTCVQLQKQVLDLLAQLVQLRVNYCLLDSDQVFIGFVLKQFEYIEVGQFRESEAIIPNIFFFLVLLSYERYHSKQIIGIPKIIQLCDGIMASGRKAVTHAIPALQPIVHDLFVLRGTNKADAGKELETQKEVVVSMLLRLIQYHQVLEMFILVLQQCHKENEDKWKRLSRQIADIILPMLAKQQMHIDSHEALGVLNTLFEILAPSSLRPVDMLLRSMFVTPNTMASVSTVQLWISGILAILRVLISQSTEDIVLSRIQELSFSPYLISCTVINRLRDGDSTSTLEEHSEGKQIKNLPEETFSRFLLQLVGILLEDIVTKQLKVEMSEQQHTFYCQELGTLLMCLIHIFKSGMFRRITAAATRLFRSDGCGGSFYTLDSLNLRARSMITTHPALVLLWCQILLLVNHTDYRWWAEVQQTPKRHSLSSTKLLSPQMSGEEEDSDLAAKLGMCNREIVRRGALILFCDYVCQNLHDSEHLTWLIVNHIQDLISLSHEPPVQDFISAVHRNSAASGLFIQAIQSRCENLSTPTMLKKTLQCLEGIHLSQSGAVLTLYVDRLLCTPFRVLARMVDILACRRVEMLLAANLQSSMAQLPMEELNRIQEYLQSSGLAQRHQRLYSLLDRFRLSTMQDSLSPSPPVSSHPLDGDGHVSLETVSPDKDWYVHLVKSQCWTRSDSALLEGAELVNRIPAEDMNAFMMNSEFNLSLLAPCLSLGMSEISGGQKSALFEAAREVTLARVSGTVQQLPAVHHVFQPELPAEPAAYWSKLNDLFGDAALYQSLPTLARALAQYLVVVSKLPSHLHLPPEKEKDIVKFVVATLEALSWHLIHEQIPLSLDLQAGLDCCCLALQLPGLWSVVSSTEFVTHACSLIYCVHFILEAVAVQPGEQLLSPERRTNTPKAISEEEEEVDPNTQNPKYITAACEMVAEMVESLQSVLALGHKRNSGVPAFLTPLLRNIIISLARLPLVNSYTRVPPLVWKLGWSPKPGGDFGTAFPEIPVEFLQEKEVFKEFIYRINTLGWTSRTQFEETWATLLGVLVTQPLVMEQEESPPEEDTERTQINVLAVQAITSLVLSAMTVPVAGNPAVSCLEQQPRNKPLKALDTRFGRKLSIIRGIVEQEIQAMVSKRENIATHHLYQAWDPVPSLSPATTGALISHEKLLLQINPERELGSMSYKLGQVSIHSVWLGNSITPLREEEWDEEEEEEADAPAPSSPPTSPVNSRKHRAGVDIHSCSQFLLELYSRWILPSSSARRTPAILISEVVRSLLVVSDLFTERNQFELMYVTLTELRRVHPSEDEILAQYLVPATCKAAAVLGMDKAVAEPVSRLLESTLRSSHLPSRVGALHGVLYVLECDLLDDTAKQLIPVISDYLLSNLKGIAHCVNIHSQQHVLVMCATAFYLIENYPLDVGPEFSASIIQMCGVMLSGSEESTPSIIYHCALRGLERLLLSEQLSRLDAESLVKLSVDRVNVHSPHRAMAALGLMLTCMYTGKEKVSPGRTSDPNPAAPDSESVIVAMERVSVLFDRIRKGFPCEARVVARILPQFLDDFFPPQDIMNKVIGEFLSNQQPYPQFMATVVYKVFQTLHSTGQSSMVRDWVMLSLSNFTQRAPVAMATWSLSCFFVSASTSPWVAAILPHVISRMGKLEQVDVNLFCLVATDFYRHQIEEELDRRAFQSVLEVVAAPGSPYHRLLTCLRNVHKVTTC

Activity [1] | RFU [2] | inhibition [3] | inhibition [4] | inhibition [5] | inhibition [6] | inhibition [7] | Activity [8] | Activity [9] | inhibition [10] | inhibition [11] | RFU [12] | RFU [13] | inhibition [14] | inhibition [15] | inhibition [16] | inhibition [17] | inhibition [18] | Compound
22.7% | 433 a.u. | Active | Active | inactive | inactive | Active | 17.6% | 38.3% | Active | Active | 459 a.u. | 500 a.u. | inactive | inactive | Active | Active | Active | CSCC[C@H](NC(=O)[C@H](CO)NC(=O)[C@H](Cc1c[nH]cn1)NC(=O)[C@H](CC(C)C)NC(=O)CNC(=O)[C@@H](N)Cc1c[nH]cn1)C(=O)N[C@@H](Cc1c[nH]cn1)C(=O)N[C@@H](CC(N)=O)C(=O)N[C@@H](CCCCN)C(=O)N[C@@H](CC(C)C)C(=O)N[C@@H](CC(C)C)C(=O)N[C@@H](CCC(N)=O)C(=O)N[C@H](C(=O)O)[C@@H](C)O
28% | 431 a.u. | Active | Active | inactive | inactive | Active | 17.3% | 25.6% | Active | Active | 552 a.u. | 634 a.u. | inactive | inactive | Active | Active | Active | CSCC[C@H](NC(=O)[C@@H](N)Cc1c[nH]c2ccccc12)C(=O)N[C@@H](Cc1ccccc1)C(=O)N1CCC[C@H]1C(=O)N[C@@H](CO)C(=O)N[C@@H](CC(C)C)C(=O)N[C@@H](CCCCN)C(=O)N[C@@H](CC(C)C)C(=O)N[C@@H](CC(C)C)C(=O)N[C@@H](CC(=O)O)C(=O)N[C@@H](Cc1ccc(O)cc1)C(=O)N[C@@H](Cc1c[nH]cn1)C(=O)O
36.7% | 564 a.u. | Active | Active | inactive | inactive | Active | 24.9% | 42.9% | Active | Active | 424 a.u. | 357 a.u. | inactive | inactive | Active | Active | Active | CC(C)C[C@H](NC(=O)CNC(=O)[C@H](CC(C)C)NC(=O)[C@H](CO)NC(=O)[C@H](CC(N)=O)NC(=O)[C@H](C)NC(=O)CNC(=O)[C@H](Cc1c[nH]cn1)NC(=O)[C@@H](N)Cc1c[nH]cn1)C(=O)N[C@H](C(=O)N[C@@H](CCC(N)=O)C(=O)N[C@@H](CO)C(=O)O)C(C)C
